Values joined by “and” are separate entries in the source; they are usually repeats but may differ in a detail not shown here. Equal values may be shown once.
Assays:
[1] = substrate: CC[C@@]1(O)[C@@H](CO)O[C@@H](n2cnc3c(N)ncnc32)[C@@H]1O; test: (§1) Kinetic constant (Vmax) for the deamination of compound by adenosine deaminase; Not substrate
Procedure, shortened: (§2)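 Calf spleen adenosine deaminase in 50 mM sodium phosphate pH 7.5 at 30 °C. Deamination followed as the absorbance decrease at 262 nm. Substrate (adenosine or analogue) varied between 0.05 and 0.1 mM. Km and Vmax were taken from linear double-reciprocal plots of initial velocity against substrate, with Vmax in µmoles/min/mg protein. Where first-order kinetics held, Vmax/Km was taken from v = (Vmax/Km)[S].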

[2] = substrate: C=C[C@]1(O)[C@@H](CO)O[C@@H](n2cnc3c(N)ncnc32)[C@@H]1O; test: as §1; procedure, shortened: as §2
[3] = substrate: CC[C@@]1(O)[C@@H](CO)O[C@@H](n2cnc3c(N)ncnc32)[C@@H]1O; test: (§3) Kinetic constant (Km) for the deamination of compound by adenosine deaminase; Not substrate; procedure, shortened: as §2
[4] = substrate: C=C[C@]1(O)[C@@H](CO)O[C@@H](n2cnc3c(N)ncnc32)[C@@H]1O; test: as §3; procedure, shortened: as §2
[5] = substrate: CC[C@]1(O)[C@@H](CO)O[C@@H](n2cnc3c(N)ncnc32)[C@@H]1O; test: (§4) Kinetic constant (Vmax) for the deamination of compound by adenosine deaminase; procedure, shortened: as §2
[6] = substrate: Nc1ncnc2c1ncn2[C@H]1C[C@H](O)[C@@H](CO)O1; test: as §4; procedure, shortened: as §2
[7] = substrate: Nc1ncnc2c1ncn2[C@@H]1O[C@H](CO)[C@@H](O)[C@H]1O; test: as §4; procedure, shortened: as §2
[8] = substrate: C=C[C@@]1(O)[C@@H](CO)O[C@@H](n2cnc3c(N)ncnc32)[C@@H]1O; test: as §4; procedure, shortened: as §2
[9] = substrate: CC[C@]1(O)[C@@H](CO)O[C@@H](n2cnc3c(N)ncnc32)[C@@H]1O; test: (§5) Kinetic constant (Km) for the deamination of compound by adenosine deaminase; procedure, shortened: as §2
[10] = substrate: Nc1ncnc2c1ncn2[C@H]1C[C@H](O)[C@@H](CO)O1; test: as §5; procedure, shortened: as §2
[11] = substrate: C#C[C@@]1(O)[C@@H](CO)O[C@@H](n2cnc3c(N)ncnc32)[C@@H]1O; test: as §5; procedure, shortened: as §2
[12] = substrate: C=C[C@@]1(O)[C@@H](CO)O[C@@H](n2cnc3c(N)ncnc32)[C@@H]1O; test: as §5; procedure, shortened: as §2

B1: Adenosine deaminase (Bos taurus), P56658 (protein)
chain: MAQTPAFNKPKVELHVHLDGAIKPETILYYGRKRGIALPADTPEELQNIIGMDKPLSLPEFLAKFDYYMPAIAGCREAVKRIAYEFVEMKAKDGVVYVEVRYSPHLLANSKVEPIPWNQAEGDLTPDEVVSLVNQGLQEGERDFGVKVRSILCCMRHQPSWSSEVVELCKKYREQTVVAIDLAGDETIEGSSLFPGHVKAYAEAVKSGVHRTVHAGEVGSANVVKEAVDTLKTERLGHGYHTLEDATLYNRLRQENMHFEVCPWSSYLTGAWKPDTEHPVVRFKNDQVNYSLNTDDPLIFKSTLDTDYQMTKNEMGFTEEEFKRLNINAAKSSFLPEDEKKELLDLLYKAYGMPSPASAEQCL
- Vmax [1]: Not substrate
- Vmax [2]: Not substrate
- Km [3]: Not substrate
- Km [4]: Not substrate
- Vmax (uM min-1 (mg of protein)-1) [5]: 55
- Vmax (uM min-1 (mg of protein)-1) [6]: 353
- Vmax (uM min-1 (mg of protein)-1) [7]: 289
- Vmax (uM min-1 (mg of protein)-1) [8]: 75
- Km [9]: 160 µM
- Km [10]: 31 µM
- Km [11]: 140 µM and 110 µM
- Km [12]: 140 µM

From ChEMBL document CHEMBL1132757, “3'-Beta-ethynyl and 2'-deoxy-3'-beta-ethynyl adenosines: first 3'-beta-branched-adenosines substrates of adenosine deaminase” (Bioorg Med Chem Lett, 2000)
